We go through five compounds from ChEMBL document CHEMBL4402525, “Potential Tools for Eradicating HIV Reservoirs in the Brain: Development of Trojan Horse Prodrugs for the Inhibition of P-Glycoprotein with Anti-HIV-1 Activity” (J Med Chem, 2020).

The source made the active and inactive calls. No cut-off for these calls is given here. Some results are limits rather than exact numbers.

For series [1], the system named is Human immunodeficiency virus 1. In words: Antiviral activity against HIV1 LAI infected in human 12D7 cells overexpressing p-gp assessed as reduction in P24 level at 0.08 to 1.25 uM incubated for 3 days followed by replacement of fresh medium containing compound and measured after 3 days by ELISA. Type of series: functional, organism-based. The following applies: M:B_Lai. The method in brief: (§1)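 12D7 CD4+ T cells in log phase, resuspended at 1 million/mL, infected 4 h with 500 TCID50 HIV-1 LAI, washed three times, plated at 75 000 cells/mL; compound added at 0.05% DMSO in RPMI 1640 with 10% FBS, L-glutamine and penicillin/streptomycin; medium with same compound level renewed day 3; day-6 supernatant p24 (gag) quantified by ELISA; duplicate runs.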
On the technique in general: An ELISA detects its analyte on a solid surface through an enzyme-linked reagent.

Series [2] concerns Human immunodeficiency virus 1. In words: Antiviral activity against HIV1 LAI infected in human 12D7 cells overexpressing p-gp assessed as reduction in P24 level at 1:1 ratio of test compound to abacavir incubated for 3 days followed by followed by replacement of fresh medium containing compound and measured after 3 days by ELISA. The class given is functional, organism-based. Conditions: M:B_Lai. The method in brief:
as §1

A short description of series [3]: Produrg conversion in pH 7.4 PBS/30% methanol assessed as GSH-mediated abacavir formation by measuring half life at 4 uM in presence of 10 mM GSH by UPLC-MS analysis. Type of series: ADME. The following applies: pH 7.4, 4 µM. The essentials: (§2)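 Heterodimer at 4 μM was incubated at 37 °C with 250 mM DTT or 10 mM GSH. The solvent was degassed 30% methanol/PBS (pH ~ 7.4) containing 5 μM quinine as internal standard. Reductant-triggered release of the monomeric drugs was followed over time and given as t1/2.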

The nature of series [4]: Produrg conversion in pH 7.4 PBS/30% methanol assessed as DTT-mediated abacavir formation by measuring half life at 4 uM in presence of 250 mM DTT by UPLC-MS analysis. The class given is ADME. Conditions: buffer, pH 7.4, 4 µM. The essentials: as §2
Series [5] in a line: Produrg conversion in pH 7.4 PBS/30% methanol assessed as DTT-mediated darunavir formation by measuring half life at 4 uM in presence of 250 mM DTT by UPLC-MS analysis. Type of series: ADME. Conditions: buffer, pH 7.4, 4 µM. The method in brief:
as §2

Series [6] is described as follows: Produrg conversion in pH 7.4 PBS/30% methanol assessed as GSH-mediated darunavir formation by measuring half life at 4 uM in presence of 10 mM GSH by UPLC-MS analysis. Conditions: pH 7.4, 4 µM. The class given is ADME. The method in brief:
as §2

Series [7] is described as follows: Stability of compound in PBS after 3 days by UPLC-MS analysis. The class given is physicochemical. Conditions: read-out: Stability.
Series [8] is described as follows: Stability of compound in RPMI medium at 100 uM after 3 days by UPLC-MS analysis. The class given is physicochemical. Conditions: read-out: Stability. The essentials: (§3)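 Heterodimer at 100 μM was held at 37 °C in 12D7 cell medium with 1% DMSO. The medium was RPMI 1640 with penicillin/streptomycin, 5 mM L-glutamine and 10% FBS. Every 24 h an aliquot was quenched 1:1 with ice-cold acetonitrile containing 1.0 mM 4-methoxybenzyl alcohol, then centrifuged. Supernatant was run on C8 RP-HPLC (0.05% TFA, 15–75% acetonitrile over 30 min, UV 254 nm), in duplicate.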

The nature of series [9]: Produrg conversion in pH 7.4 PBS/30% methanol assessed as DTT-mediated nelfinavir formation by measuring half life at 4 uM in presence of 250 mM DTT by UPLC-MS analysis. Type of series: ADME. The following applies: buffer, pH 7.4, 4 µM. The essentials: as §2
Series [10] is described as follows: Produrg conversion in pH 7.4 PBS/30% methanol assessed as GSH-mediated nelfinavir formation by measuring half life at 4 uM in presence of 10 mM GSH by UPLC-MS analysis. Type of series: ADME. The following applies: pH 7.4, 4 µM. The method in brief: as §2
Series [11] in a line: Stability of compound in PBS after 1 week by UPLC-MS analysis. Type of series: physicochemical. Conditions: read-out: Stability.
Series [12] in a line: Stability of compound in RPMI medium at 100 uM after 1 week by UPLC-MS analysis. The class given is physicochemical. Conditions: read-out: Stability. The method in brief: as §3
For series [13], the target named is T1, P-gp (ABCB1) (Homo sapiens, UniProt P08183). Briefly: Inhibition of P-gp in human 12D7-MDR cells up to 500 uM using calcein-AM as substrate after 30 mins by flow cytometric analysis relative to control. The following applies: probe calcein-AM.
T1 sequence (P08183 whole entry): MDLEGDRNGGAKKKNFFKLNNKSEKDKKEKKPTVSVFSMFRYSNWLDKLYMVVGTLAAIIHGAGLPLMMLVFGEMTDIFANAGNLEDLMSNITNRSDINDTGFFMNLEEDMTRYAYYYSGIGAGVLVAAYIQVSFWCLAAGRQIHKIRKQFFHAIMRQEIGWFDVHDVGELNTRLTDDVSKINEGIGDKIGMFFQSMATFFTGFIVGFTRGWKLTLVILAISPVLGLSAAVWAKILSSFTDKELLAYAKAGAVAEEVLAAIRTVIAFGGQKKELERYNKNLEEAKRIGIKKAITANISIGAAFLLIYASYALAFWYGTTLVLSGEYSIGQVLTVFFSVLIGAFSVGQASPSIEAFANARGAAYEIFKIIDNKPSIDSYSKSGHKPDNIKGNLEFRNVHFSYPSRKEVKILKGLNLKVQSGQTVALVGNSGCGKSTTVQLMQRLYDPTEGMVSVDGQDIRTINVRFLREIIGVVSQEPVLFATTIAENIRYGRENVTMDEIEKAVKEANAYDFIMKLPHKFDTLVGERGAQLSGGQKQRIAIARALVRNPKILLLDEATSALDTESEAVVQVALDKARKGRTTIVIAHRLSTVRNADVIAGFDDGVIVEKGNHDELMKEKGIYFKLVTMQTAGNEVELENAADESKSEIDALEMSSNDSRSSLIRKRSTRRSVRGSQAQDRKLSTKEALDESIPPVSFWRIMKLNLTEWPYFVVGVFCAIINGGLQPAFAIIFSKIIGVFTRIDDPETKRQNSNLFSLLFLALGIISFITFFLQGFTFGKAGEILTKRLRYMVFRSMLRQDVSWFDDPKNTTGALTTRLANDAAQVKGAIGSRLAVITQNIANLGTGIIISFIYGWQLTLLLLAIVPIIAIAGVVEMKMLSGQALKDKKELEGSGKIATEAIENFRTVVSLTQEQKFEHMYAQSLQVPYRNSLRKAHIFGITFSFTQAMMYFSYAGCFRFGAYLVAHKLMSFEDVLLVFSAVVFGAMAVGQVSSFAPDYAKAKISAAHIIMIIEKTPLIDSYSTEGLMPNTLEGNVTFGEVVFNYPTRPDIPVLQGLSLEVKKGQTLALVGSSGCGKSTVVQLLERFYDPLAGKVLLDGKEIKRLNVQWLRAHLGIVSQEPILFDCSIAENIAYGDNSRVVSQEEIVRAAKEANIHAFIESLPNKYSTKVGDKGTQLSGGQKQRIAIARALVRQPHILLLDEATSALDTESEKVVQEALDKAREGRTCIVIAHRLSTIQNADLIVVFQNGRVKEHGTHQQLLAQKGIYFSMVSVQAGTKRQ
Series [14] has as its target T1, P-gp (ABCB1). Briefly: Inhibition of P-gp in human 12D7-MDR cells up to 500 uM using NBD-Aba as substrate after 30 mins by flow cytometric analysis relative to control. The following applies: probe NBD-Aba. In general terms: Flow cytometry measures light scatter and fluorescence of single cells or particles in a stream.

For `Cc1c(O)cccc1C(=O)N[C@@H](CSc1ccccc1)[C@H](O)CN1C[C@H]2CCCC[C@H]2C[C@H]1C(=O)NC(C)(C)C`, the result in [1] and in series [2] was Active.

Turning to `CC(C)CN(C[C@@H](OC(=O)CCCSSCCCC(=O)OC[C@@H]1C=C[C@H](n2cnc3c(NC4CC4)nc(N)nc32)C1)[C@H](Cc1ccccc1)NC(=O)O[C@H]1CO[C@H]2OCC[C@H]21)S(=O)(=O)c1ccc(N)cc1`, the t1/2 in [3] worked out at 21.6 h; in series [4] it was 34.5 h; in series [5], 21.3 h; in series [6], 36.3 h. For the same compound, the remaining at 72 h in series [7] is greater than 95%. Also, the remaining at 72 h, 100 µM in [8] is greater than 95%. Besides, the result in series [1] was Active.

As for `Cc1c(OC(=O)CCCSSCCCC(=O)OC[C@@H]2C=C[C@H](n3cnc4c(NC5CC5)nc(N)nc43)C2)cccc1C(=O)N[C@@H](CSc1ccccc1)[C@H](O)CN1C[C@H]2CCCC[C@H]2C[C@H]1C(=O)NC(C)(C)C`, the t1/2 in series [3] came to 29.4 h; in series [4] it was 31.8 h; in [9] it was 1.2 h; in series [10] it was 10.3 h. Moreover, in series [11], the remaining at 168 h is greater than 95%. Besides, in [12], the remaining at 168 h, 100 µM was greater than 95%. The outcome in series [1] was Active.

For orientation: inhibition means how much of the control response was suppressed. For the compound `Nc1nc(NC2CC2)c2ncn([C@H]3C=C[C@@H](CO)C3)c2n1` [ABACAVIR], the inhibition at 0.5 h at P-gp (ABCB1) [13] and on P-gp (ABCB1) [14] was less than 10% throughout. In addition, the outcome in series [1] was Active.

For `CC(C)CN(C[C@@H](O)[C@H](Cc1ccccc1)NC(=O)O[C@H]1CO[C@H]2OCC[C@H]21)S(=O)(=O)c1ccc(N)cc1`, the outcome in series [1] and in series [2] was Active.
